Molecules are shown by their SMILES. In brackets after ≈: the same amount, converted by molar mass.

From ChEMBL document CHEMBL1128446, “Pyrazinoic acid esters with broad spectrum in vitro antimycobacterial activity” (1995) come the findings set out here.

One test deals with Mycobacterium tuberculosis. Put plainly: Minimum Inhibitory Concentration against Mycobacterium tuberculosis ATCC 35828 for PZA resistant form. The format is functional. In outline:
(§1)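 Broth macrodilution in tubes of modified Middlebrook 7H10 broth (agar and malachite green omitted) with 10% OADC and 0.05% Tween 80 at pH 5.8. Cultures were grown 3 days at 37 °C on a rotary shaker, then diluted with 7H10 broth to 1 Klett unit/mL. Stocks were made in water or DMSO and filter-sterilised; 2-fold serial dilutions were tested. Tubes shaken 7–10 days at 37 °C, with a drug-free control. MIC = lowest concentration (μg/mL) with no visible turbidity.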
`CCCCCC(CC)OC(=O)c1cnc(Cl)cn1` (centres undefined) showed an MIC of 1 µg/mL (≈ 3.69 µM).

A further test relates to Mycobacterium tuberculosis. Put plainly: Minimum Inhibitory Concentration for PZA resistant forms against Mycobacterium tuberculosis ATCC 35828. In kind it is functional. In outline:
as §1
Consider `CCCCCCC(C)OC(=O)c1cnc(F)cn1` (centres undefined), for which the lowest concentration to inhibit growth (MIC) was 4 µg/mL (≈ 15.7 µM).

`CCCCCCOC(=O)c1cnc(F)cn1`: the MIC was 8 µg/mL (≈ 35.4 µM).

As for `CCCCCCCC(C)(CCCCC)OC(=O)c1cnc(Cl)cn1` (centres undefined), the lowest concentration to inhibit growth (MIC) was 8 µg/mL (≈ 22.5 µM).

As to `CCCOC(=O)c1cnc(C)cn1`, inhibition of growth (MIC) required 1 µg/mL (≈ 5.55 µM).

`CCCCCCCOC(=O)c1cnc(C)cn1` gave an MIC of 1 µg/mL (≈ 4.23 µM).

Molecule `CCCCCCCCC(C)(CCCC)OC(=O)c1cnc(Cl)cn1` (centres undefined) had an MIC of 8 µg/mL (≈ 22.5 µM).

As to `CCCCCCCCCCOC(=O)c1cnc(F)cn1`, it took 4 µg/mL (≈ 14.2 µM) to inhibit growth (MIC).

In the case of `CCCCCCCCCOC(=O)c1cnc(C)cn1`, the MIC amounted to 2 µg/mL (≈ 7.57 µM).

`CCCCCCCCC(C)(C)OC(=O)c1cnc(Cl)cn1` gave an MIC of 0.25 µg/mL (≈ 0.799 µM).

In turn, `CCCCCCC(C)(C)OC(=O)c1cnc(Cl)cn1` returned an MIC of 0.25 µg/mL (≈ 0.878 µM).

Molecule `CCCCCCC(C)(CCCCCC)OC(=O)c1cnc(Cl)cn1` gave an MIC of 0.5 µg/mL (≈ 1.41 µM).

`CCCCCCCCCC(C)(C)OC(=O)c1cnc(Cl)cn1` displayed an MIC of 16 µg/mL (≈ 48.9 µM).

The molecule `CCCCCC(C)(CCCCC)OC(=O)c1cnc(Cl)cn1` registered an MIC of 16 µg/mL (≈ 48.9 µM).

In turn, `COC(=O)c1cnc(C)cn1` came in with an MIC of more than 16 µg/mL.

The molecule `CCCCCCC(C)(CCCC)OC(=O)c1cnc(Cl)cn1` (centres undefined) came in with an MIC of 16 µg/mL (≈ 48.9 µM).

In turn, `CCCCCCCCC(CC)OC(=O)c1cnc(Cl)cn1` (centres undefined) yielded an MIC of 0.25 µg/mL (≈ 0.799 µM).

For the molecule `CCCCCC(C)(CCCC)OC(=O)c1cnc(Cl)cn1` (centres undefined), the MIC was determined as 16 µg/mL (≈ 51.1 µM).

In the case of `CCCCCCC(C)(CCCCC)OC(=O)c1cnc(Cl)cn1` (centres undefined), the MIC turned out to be 16 µg/mL (≈ 46.9 µM).

With `COC(=O)c1cnc(F)cn1`, the MIC came to 8 µg/mL (≈ 51.2 µM).

With `CC(C)(OC(=O)c1cnc(Cl)cn1)c1ccccc1`, the MIC is more than 16 µg/mL.

Take `CCCCCCCC(OC(=O)c1cnc(Cl)cn1)C(C)(C)C` (centres undefined): the MIC was found to be 2 µg/mL (≈ 6.12 µM).

On to `O=C(OCc1ccc(Br)cc1)c1cnc(Cl)cn1`, for which the MIC was more than 16 µg/mL.

`CCCCC(OC(=O)c1cnc(Cl)cn1)c1ccccc1` (centres undefined): the MIC was found to be 8 µg/mL (≈ 26.2 µM).

As to `CC(C)(C)C(OC(=O)c1cnc(Cl)cn1)c1ccccc1` (centres undefined), the MIC was determined as 16 µg/mL (≈ 52.5 µM).

Consider `Cc1ccc(C(C)OC(=O)c2cnc(Cl)cn2)cc1` (centres undefined), for which the MIC was found to be 2 µg/mL (≈ 7.23 µM).

Take `O=C(OCCc1ccc(Cl)cc1)c1cnc(Cl)cn1`: the MIC was determined as 32 µg/mL (≈ 108 µM).

As for `O=C(OC(c1ccccc1)c1ccccc1)c1cnc(Cl)cn1`, the MIC turned out to be 16 µg/mL (≈ 49.3 µM).

In the case of `CCCCCCCC(OC(=O)c1cnc(Cl)cn1)C(C)C` (centres undefined), 2 µg/mL (≈ 6.39 µM) was the least that counted as inhibitory (MIC).

The molecule `CCCCCCCCCCC(OC(=O)c1cnc(Cl)cn1)C(C)(C)C` (centres undefined) registered an MIC of 16 µg/mL (≈ 43.4 µM).

With `CCCCCCCC(C)(CCCC)OC(=O)c1cnc(Cl)cn1` (centres undefined), the MIC was found to be 16 µg/mL (≈ 46.9 µM).

`O=C(OCCc1ccccc1)c1cnc(Cl)cn1` had an MIC of 4 µg/mL (≈ 15.2 µM).

Turning to `CC(OC(=O)c1cnc(Cl)cn1)c1ccc(Br)cc1` (centres undefined), the MIC was 16 µg/mL (≈ 46.8 µM).

Turning to `CCC(C)(CC)OC(=O)c1cnc(Cl)cn1`, the MIC amounted to 4 µg/mL (≈ 16.5 µM).

A further test relates to Mycobacterium tuberculosis. Kind of test: Minimum Inhibitory Concentration against Mycobacterium tuberculosis ATCC 35828 PZA resistant form. The format is functional. In short, it runs like this:
as §1
Take `CCCCCCCC(C)OC(=O)c1cnc(Cl)cn1` (centres undefined): the MIC amounted to 2 µg/mL (≈ 7.02 µM).

Regarding `CCCCOC(=O)c1cnc(Cl)cn1`, it took 0.5 µg/mL (≈ 2.33 µM) to inhibit growth (MIC).

`CCCCCCCCCCOC(=O)c1cnccn1` came in with an MIC of 0.25 µg/mL (≈ 0.946 µM).

`COC(=O)c1cnccn1` registered an MIC of 64 µg/mL (≈ 463 µM).

Turning to `CC(C)COC(=O)c1cnc(Cl)cn1`, the MIC amounted to 2 µg/mL (≈ 9.32 µM).

Take `CCCCCC(C)OC(=O)c1cnc(Cl)cn1` (centres undefined): it took 0.06 µg/mL (≈ 0.234 µM) to inhibit growth (MIC).

For the molecule `CCCCCCCCC(C)OC(=O)c1cnc(Cl)cn1` (centres undefined), the MIC is less than 0.03 µg/mL.

In turn, `O=C(OCc1ccccc1)c1cnccn1` returned an MIC of 2 µg/mL (≈ 9.34 µM).

Molecule `CCCCCCCCCCCOC(=O)c1cnc(Cl)cn1` gave an MIC of 0.5 µg/mL (≈ 1.6 µM).

The molecule `CCCCCCCCCCOC(=O)c1cnc(Cl)cn1` yielded an MIC of 0.5 µg/mL (≈ 1.67 µM).

`CCCCCCCCCOC(=O)c1cnc(Cl)cn1` yielded an MIC of less than 0.03 µg/mL.

`CCCCCCCCCCCCCCCOC(=O)c1cnccn1`: the MIC was found to be 1 µg/mL (≈ 2.99 µM).

In turn, `Cc1cnc(C(=O)O)cn1` showed an MIC of more than 64 µg/mL.

`O=C(Oc1c(Br)cc(Br)cc1Br)c1cnccn1` returned an MIC of 32 µg/mL (≈ 73.2 µM).

On to `O=C(O)c1cnc(Cl)cn1`, for which inhibition of growth (MIC) required 64 µg/mL (≈ 404 µM).

As for `Cc1cc(C(C)(C)C)c(OC(=O)c2cnccn2)c(C(C)(C)C)c1`, the MIC was 128 µg/mL (≈ 392 µM).

The molecule `O=C(Oc1ccc(F)cc1)c1cnccn1` registered an MIC of 16 µg/mL (≈ 73.3 µM).

`CCCCCCCCOC(=O)c1cnc(Cl)cn1` displayed an MIC of less than 0.03 µg/mL.

`CCCCCOC(=O)c1cnc(Cl)cn1` gave an MIC of 0.12 µg/mL (≈ 0.525 µM).

`CC(C)COC(=O)c1cnccn1`: the minimal inhibitory concentration (MIC) turned out to be 64 µg/mL (≈ 355 µM).

`CCOC(=O)c1cnc(Cl)cn1` displayed an MIC of more than 16 µg/mL.

`COC(=O)c1cnc(Cl)cn1`: the MIC came out at 16 µg/mL (≈ 92.7 µM).

For the molecule `CCCCCCC(C)OC(=O)c1cnc(Cl)cn1` (centres undefined), the MIC came to 0.5 µg/mL (≈ 1.85 µM).

As to `CCCCCCCCCCCC(C)OC(=O)c1cnc(Cl)cn1` (centres undefined), the MIC was 0.5 µg/mL (≈ 1.47 µM).

Molecule `CCCCCCCCCC(C)OC(=O)c1cnc(Cl)cn1` (centres undefined) yielded an MIC of 1 µg/mL (≈ 3.2 µM).

Molecule `CCCCCC(CC)OC(=O)c1cnc(C)cn1` (centres undefined) had an MIC of 1 µg/mL (≈ 3.99 µM).

With `O=C(OCc1ccccc1)c1cnc(Cl)cn1`, 1 µg/mL (≈ 4.02 µM) was the least that counted as inhibitory (MIC).

The molecule `CC(C)(C)OC(=O)c1cnc(Cl)cn1` showed an MIC of 0.5 µg/mL (≈ 2.33 µM).

`O=C(Oc1cccc2ccccc12)c1cnccn1`: the MIC is 8 µg/mL (≈ 32 µM).

In turn, `C=CCOC(=O)c1cnc(Cl)cn1` came in with an MIC of 2 µg/mL (≈ 10.1 µM).

In turn, `CCCOC(=O)c1cnc(Cl)cn1` gave an MIC of 0.25 µg/mL (≈ 1.25 µM).

Regarding `CCCCCCCOC(=O)c1cnc(Cl)cn1`, the MIC is less than 0.03 µg/mL.

`CCCCCCOC(=O)c1cnc(Cl)cn1` came in with an MIC of 0.5 µg/mL (≈ 2.06 µM).

In the case of `NC(=O)c1cnccn1` [PYRAZINAMIDE], the lowest concentration to inhibit growth (MIC) was 2050 µg/mL (≈ 16600 µM).

`O=C(O)c1cnccn1` [PYRAZINOIC ACID] yielded an MIC of 32 µg/mL (≈ 258 µM).
